ChEMBL document CHEMBL1136028, “Design and synthesis of orally bioavailable inhibitors of inducible nitric oxide synthase. Part 1: synthesis and biological evaluation of dihydropyridin-2-imines” (Bioorg Med Chem Lett, 2002)
pIC50: −log10 of the molar value.

How the values were obtained:
Nitric oxide synthase 3 = molecular target: T1, Nitric oxide synthase 3 (Homo sapiens, UniProt P29474); assay: Inhibition of human endothelial Nitric Oxide Synthase expressed in Sf-21 cells; set-up: species or system Sf21
T1 sequence (P29474 whole entry): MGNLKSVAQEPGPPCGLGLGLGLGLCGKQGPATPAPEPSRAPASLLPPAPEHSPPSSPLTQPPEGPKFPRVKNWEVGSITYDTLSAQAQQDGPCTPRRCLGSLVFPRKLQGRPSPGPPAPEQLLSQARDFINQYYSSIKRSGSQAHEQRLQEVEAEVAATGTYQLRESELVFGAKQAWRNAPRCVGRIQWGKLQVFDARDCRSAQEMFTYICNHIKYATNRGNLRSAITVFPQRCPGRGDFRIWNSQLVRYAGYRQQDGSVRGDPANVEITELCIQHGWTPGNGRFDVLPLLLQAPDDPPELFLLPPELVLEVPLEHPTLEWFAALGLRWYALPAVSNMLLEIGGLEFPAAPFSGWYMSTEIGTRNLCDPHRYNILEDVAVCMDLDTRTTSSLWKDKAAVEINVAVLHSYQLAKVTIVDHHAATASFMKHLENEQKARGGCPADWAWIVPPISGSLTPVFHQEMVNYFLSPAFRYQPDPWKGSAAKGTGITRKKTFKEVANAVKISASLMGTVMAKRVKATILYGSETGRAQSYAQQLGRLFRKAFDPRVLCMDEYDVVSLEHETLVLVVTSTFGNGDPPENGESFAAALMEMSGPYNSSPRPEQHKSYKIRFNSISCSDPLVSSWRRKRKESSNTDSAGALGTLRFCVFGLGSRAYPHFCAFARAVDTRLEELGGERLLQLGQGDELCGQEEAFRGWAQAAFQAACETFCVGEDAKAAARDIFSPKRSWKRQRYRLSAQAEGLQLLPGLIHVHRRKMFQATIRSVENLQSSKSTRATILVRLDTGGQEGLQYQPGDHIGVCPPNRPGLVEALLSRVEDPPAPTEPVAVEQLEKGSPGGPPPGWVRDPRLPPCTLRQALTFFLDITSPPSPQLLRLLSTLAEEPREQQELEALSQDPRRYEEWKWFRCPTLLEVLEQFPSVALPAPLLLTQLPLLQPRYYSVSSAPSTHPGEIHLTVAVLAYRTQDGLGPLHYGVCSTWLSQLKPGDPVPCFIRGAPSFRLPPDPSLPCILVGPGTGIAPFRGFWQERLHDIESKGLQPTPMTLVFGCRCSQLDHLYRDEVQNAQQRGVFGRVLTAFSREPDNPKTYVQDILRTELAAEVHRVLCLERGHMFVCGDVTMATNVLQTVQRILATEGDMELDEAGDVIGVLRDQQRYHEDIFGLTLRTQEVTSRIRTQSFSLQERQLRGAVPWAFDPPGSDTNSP
Summary of the method: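 Human eNOS was overexpressed in Sf-21 insect cells by infection with baculovirus carrying heNOS cDNA, then partially purified on 2',5'-ADP-Sepharose. Activity was read as [14C]-L-arginine to L-citrulline conversion at several inhibitor and L-arginine levels. Ki and mode of inhibition came from Dixon and Lineweaver–Burk plots.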

[1] = molecular target: T2, Nitric oxide synthase 3 (Homo sapiens) (UniProt P29474); assay: Selectivity was evaluated as the rate of the IC50 values for Endothelial Nitric Oxide Synthase and Inducible nitric oxide synthase
T2 sequence (whole entry): T1 sequence (P29474 whole entry)

[2] = molecular target: T3, Nitric oxide synthase, inducible (Homo sapiens, UniProt P35228); assay: Concentration required to inhibit Inducible nitric oxide synthase over expressed in A549 cells; assay type: cell-based
T3 sequence (P35228 whole entry): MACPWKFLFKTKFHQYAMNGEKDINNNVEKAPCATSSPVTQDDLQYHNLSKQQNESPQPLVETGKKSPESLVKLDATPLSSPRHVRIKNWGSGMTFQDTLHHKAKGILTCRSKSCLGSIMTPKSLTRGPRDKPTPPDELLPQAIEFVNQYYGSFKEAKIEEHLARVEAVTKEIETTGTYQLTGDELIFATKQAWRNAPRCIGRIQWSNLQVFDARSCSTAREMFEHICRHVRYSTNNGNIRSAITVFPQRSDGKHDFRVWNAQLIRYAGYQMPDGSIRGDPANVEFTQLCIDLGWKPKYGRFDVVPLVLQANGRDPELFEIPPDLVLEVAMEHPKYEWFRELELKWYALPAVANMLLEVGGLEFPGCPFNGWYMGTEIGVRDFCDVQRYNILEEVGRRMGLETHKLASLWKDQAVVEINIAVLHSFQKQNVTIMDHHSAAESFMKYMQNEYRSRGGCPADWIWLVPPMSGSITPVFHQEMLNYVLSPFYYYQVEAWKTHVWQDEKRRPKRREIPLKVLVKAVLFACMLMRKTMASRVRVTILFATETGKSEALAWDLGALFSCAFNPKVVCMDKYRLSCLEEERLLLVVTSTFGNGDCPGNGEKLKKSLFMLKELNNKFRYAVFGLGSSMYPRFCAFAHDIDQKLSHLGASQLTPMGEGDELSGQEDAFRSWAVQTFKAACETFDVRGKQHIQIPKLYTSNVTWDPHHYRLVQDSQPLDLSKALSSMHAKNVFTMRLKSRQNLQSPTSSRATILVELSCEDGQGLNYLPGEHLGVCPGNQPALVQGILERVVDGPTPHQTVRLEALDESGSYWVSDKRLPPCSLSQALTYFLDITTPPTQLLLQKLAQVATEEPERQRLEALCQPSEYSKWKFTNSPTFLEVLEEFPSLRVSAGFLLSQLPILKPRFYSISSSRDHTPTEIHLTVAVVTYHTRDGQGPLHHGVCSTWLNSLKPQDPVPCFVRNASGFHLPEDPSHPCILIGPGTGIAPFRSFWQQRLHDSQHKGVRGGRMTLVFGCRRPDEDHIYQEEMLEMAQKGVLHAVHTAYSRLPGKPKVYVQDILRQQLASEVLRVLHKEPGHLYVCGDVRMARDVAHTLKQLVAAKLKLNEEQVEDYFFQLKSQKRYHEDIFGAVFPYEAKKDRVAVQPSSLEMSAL
Summary of the method: (§1)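 Human iNOS was induced in A549 cells by LPS plus cytokines (10 ng/mL TNF-a, 5 ng/mL IL-1b, 100 ng/mL interferon-g), then partially purified on 2',5'-ADP-Sepharose. Activity was read as conversion of [14C]-L-arginine to L-citrulline at several inhibitor and L-arginine levels. Ki and mode of inhibition came from Dixon and Lineweaver–Burk plots.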

[3] = molecular target: T3, Nitric oxide synthase, inducible; assay: Concentration required to inhibit human Inducible nitric oxide synthase over expressed in A549 cells; assay type: cell-based; summary of the method: as §1
[4] = molecular target: Nitric oxide synthase (inducible and endothelial) (Homo sapiens) (UniProt P35228+P29474); assay: Selectivity was evaluated as the rate of the IC50 values for heNOS and hiNOS.; assay type: protein assay
[5] = molecular target: T4, Nitric oxide synthase, inducible (Mus musculus, UniProt P29477); assay: The concentration required for inhibition of Inducible nitric oxide synthase in mouse
T4 sequence (P29477 whole entry): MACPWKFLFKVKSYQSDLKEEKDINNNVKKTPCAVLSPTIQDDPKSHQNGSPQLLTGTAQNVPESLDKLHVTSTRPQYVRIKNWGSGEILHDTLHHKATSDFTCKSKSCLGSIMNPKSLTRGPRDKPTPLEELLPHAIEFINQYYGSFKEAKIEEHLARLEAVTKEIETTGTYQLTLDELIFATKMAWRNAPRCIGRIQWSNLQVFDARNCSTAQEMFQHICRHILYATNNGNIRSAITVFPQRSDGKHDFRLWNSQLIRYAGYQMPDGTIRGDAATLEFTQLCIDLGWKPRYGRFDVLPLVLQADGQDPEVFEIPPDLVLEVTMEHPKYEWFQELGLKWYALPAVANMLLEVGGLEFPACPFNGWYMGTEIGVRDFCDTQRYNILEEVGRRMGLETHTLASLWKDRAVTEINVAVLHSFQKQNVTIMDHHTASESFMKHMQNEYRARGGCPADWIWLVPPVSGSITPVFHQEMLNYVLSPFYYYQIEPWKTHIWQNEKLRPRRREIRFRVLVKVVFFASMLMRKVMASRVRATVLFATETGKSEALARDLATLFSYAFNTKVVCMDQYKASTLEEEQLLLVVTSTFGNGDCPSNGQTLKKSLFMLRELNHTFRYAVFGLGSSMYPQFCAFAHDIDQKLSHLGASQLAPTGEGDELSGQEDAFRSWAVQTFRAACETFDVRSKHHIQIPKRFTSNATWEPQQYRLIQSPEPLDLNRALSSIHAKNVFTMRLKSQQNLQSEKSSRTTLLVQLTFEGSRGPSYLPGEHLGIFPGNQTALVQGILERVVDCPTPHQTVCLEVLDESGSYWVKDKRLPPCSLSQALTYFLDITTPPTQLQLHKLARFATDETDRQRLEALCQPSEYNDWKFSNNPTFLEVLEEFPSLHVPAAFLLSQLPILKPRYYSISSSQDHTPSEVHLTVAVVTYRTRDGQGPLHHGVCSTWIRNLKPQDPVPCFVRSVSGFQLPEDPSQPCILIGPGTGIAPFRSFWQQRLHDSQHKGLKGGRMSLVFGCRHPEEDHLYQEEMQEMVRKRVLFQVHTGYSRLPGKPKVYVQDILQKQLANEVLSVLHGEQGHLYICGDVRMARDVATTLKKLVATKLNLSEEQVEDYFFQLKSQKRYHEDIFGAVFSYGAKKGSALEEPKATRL
Summary of the method: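 Enzyme was commercially purchased recombinant mouse iNOS, tested for inhibition by the test compounds.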

Mus musculus [6] = assay: The dose required for 50% inhibition of NOx accumulation in mice induced by LPS treatment after subcutaneous administration; assay type: functional; settings: sc, read-out: ID50 (the source's name)
Mus musculus [7] = assay: Maximum tolerated dose (MTD) at which no death was observed within 24 hr after intravenous administration.; assay type: functional
Summary of the method: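 Normal mice (mouse acute toxicity) given a single intravenous dose of test compound. MTD taken as the maximum dose at which no death was observed within 24 h after injection.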

[8] = Ratio of MTD/ID50 for NOx accumulation in mice; assay type: functional
Summary of the method: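 Balb/c mice, 7 weeks old, got LPS 10 mg/kg iv, then test compound or saline sc 3 h later. Plasma was taken from the abdominal aorta at 6 h, and NOx accumulated over 3 h was measured. ID50 is the sc dose halving LPS-induced NOx. MTD is the highest iv dose in normal mice with no death within 24 h. Ratio is MTD/ID50.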

Structure (SMILES) | pIC50 (Nitric oxide synthase 3) | Ratio [1] | pIC50 [2] | pIC50 [3] | Ratio [4] | pIC50 [5] | ED50 (Mus musculus [6]) | MTD (Mus musculus [7]) | Ratio [8]
CC1=CC(N)=NCC1C (centres undefined) | 6.28 | 1 | 6.29 | – | – | – | – | – | –
CC1=CC(N)=N[C@@H]2CCCC[C@H]12 | 5.13 | – | – | 5.85 | 5.3 | – | – | – | –
CC1(C)C=CC(N)=NC1 | 4.51 | – | – | 5.55 | 11.1 | – | – | – | –
C=CCC1CC(C)=CC(N)=N1 (centres undefined) | – | – | – | – | 7.2 | 7.60 | 0.16 mg/kg | 5 mg/kg | –
CC1=CC(N)=NCC1 | 6.64 | – | – | 6.70 | 1.2 | 7.66 | 0.16 mg/kg | 20 mg/kg | 130
CCCC1CC(C)=CC(N)=N1 (centres undefined) | 6.24 | – | – | 7.22 | 9.7 | 7.00 | 0.36 mg/kg | 5 mg/kg | 14
CC1=CC(N)=NC(C)C1 (centres undefined) | 6.62 | 1.3 | 6.74 | – | – | – | – | – | –
CC1=CC(N)=NCC1(C)C | 5.68 | – | – | 6.38 | 5 | 7.00 | 0.28 mg/kg | 20 mg/kg | 71

The next lines start with results.

pIC50 (Nitric oxide synthase 3) | Ratio [1] | pIC50 [2] | pIC50 [3] | Ratio [4] | Structure (SMILES) | pIC50 [5] | ED50 (Mus musculus [6]) | MTD (Mus musculus [7]) | Ratio [8]
6.29 | – | – | 6.77 | 3 | CC1=CC(N)=N[C@@H]2CCC[C@H]12 | – | – | – | –
6.49 | – | – | 6.51 | 1 | CC1=C(C)C(N)=NCC1 | – | – | – | –
6.36 | – | – | 6.15 | 0.6 | CC1=CCN=C(N)C1 | – | – | – | –
5.82 | – | – | 5.92 | 1.3 | CCC1=CC(=N)NCC1 | – | – | – | –
